Columns and labels:
[1] = target: T1, GABA-A receptor; alpha-5/beta-3/gamma-2 (Homo sapiens, UniProt P18507+P28472+P31644); assay: Inhibition of [3H]Ro-151788 binding to human GABA A receptor (alpha-5-beta-3-gamma-2) stably expressed in L(tk-) cells.; type: cell-based
T1 sequence (P18507 whole entry): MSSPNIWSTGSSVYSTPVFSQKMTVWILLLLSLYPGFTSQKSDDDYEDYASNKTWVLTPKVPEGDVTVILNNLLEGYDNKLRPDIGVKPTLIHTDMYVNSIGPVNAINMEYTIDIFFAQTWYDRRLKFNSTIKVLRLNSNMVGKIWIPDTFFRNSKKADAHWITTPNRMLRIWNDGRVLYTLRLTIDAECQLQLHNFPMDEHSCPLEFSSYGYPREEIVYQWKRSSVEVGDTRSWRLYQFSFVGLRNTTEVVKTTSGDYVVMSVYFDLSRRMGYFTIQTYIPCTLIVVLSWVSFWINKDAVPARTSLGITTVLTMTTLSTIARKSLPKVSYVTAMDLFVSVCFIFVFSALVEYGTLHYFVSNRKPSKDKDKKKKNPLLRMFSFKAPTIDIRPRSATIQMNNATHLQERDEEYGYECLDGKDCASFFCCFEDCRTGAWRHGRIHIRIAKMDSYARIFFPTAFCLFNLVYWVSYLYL
T1 sequence (P28472 whole entry): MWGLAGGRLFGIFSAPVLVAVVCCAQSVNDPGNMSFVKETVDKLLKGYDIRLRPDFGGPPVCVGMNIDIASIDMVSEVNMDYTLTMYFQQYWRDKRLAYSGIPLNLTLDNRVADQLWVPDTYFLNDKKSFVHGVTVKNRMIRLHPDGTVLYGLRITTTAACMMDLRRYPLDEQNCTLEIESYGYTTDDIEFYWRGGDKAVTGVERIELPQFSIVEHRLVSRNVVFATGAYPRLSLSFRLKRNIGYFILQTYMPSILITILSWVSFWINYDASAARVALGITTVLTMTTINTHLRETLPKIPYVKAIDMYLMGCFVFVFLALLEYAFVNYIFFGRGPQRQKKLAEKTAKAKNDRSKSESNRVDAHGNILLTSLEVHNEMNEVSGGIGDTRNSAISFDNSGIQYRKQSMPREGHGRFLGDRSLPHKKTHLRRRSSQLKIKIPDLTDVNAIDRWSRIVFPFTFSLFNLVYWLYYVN
T1 sequence (P31644 whole entry): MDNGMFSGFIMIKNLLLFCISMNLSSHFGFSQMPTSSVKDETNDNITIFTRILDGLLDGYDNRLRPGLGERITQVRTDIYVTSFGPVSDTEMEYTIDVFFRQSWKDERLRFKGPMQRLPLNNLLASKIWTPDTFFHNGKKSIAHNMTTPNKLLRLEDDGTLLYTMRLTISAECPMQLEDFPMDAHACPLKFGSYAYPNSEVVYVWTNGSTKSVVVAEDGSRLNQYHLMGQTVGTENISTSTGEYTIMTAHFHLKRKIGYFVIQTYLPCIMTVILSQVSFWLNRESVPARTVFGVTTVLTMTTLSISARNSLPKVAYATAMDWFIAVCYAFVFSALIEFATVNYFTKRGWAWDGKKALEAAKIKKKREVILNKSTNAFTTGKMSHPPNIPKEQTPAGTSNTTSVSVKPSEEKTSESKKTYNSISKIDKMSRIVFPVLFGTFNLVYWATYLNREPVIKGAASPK
Summary of the method: (§1)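 Competition binding against [3H]Ro15-1788 on cloned human α1/α2/α3/α5 β3γ2S receptors stably expressed in L(tk-) cells. Six to eight test concentrations spaced in half-log steps. Ki given as mean (SEM), n = 3-5, reported to two significant figures.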

[2] = target: T2, GABA-A receptor; alpha-1/beta-3/gamma-2 (Homo sapiens, UniProt P14867+P18507+P28472); assay: Inhibition of [3H]Ro-151788 binding to human GABA A receptor (alpha-1-beta-3-gamma-2) stably expressed in L(tk-) cells.; type: cell-based
T2 sequence (P14867 whole entry): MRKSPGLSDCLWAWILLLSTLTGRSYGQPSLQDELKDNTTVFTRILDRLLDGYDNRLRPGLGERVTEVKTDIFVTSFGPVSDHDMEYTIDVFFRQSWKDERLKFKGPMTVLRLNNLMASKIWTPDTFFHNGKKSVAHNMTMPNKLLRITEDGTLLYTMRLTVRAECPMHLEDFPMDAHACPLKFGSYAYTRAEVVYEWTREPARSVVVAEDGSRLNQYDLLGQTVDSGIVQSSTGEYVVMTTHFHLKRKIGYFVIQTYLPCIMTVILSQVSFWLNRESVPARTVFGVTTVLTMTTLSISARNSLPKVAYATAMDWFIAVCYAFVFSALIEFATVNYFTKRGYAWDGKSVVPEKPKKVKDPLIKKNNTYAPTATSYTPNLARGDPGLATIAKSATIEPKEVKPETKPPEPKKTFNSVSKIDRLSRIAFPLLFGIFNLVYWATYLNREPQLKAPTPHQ
T2 sequence (P18507 whole entry): T1 sequence (P18507 whole entry)
T2 sequence (P28472 whole entry): T1 sequence (P28472 whole entry)

[3] = target: T3, GABA-A receptor; alpha-2/beta-3/gamma-2 (Homo sapiens, UniProt P18507+P28472+P47869); assay: Displacement of [3H]Ro-151788 from human Gamma-aminobutyric acid A receptor alpha-2-beta-3-gamma-2 stably expressed in L(tk-) cells; type: cell-based; summary of the method: as §1
T3 sequence (P18507 whole entry): T1 sequence (P18507 whole entry)
T3 sequence (P28472 whole entry): T1 sequence (P28472 whole entry)
T3 sequence (P47869 whole entry): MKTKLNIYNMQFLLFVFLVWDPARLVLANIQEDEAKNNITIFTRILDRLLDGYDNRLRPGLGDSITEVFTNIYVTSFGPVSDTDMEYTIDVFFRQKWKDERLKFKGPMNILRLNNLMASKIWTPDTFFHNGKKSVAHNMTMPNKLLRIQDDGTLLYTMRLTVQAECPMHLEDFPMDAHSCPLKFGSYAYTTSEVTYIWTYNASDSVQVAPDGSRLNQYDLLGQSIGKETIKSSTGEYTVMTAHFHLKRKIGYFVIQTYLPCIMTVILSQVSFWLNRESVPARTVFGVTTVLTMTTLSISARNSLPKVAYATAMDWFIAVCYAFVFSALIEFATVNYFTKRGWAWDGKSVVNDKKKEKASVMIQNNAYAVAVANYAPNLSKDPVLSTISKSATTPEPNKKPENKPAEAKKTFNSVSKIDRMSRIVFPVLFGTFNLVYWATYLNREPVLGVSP

[4] = target: T4, GABA-A receptor; alpha-3/beta-3/gamma-2 (Homo sapiens, UniProt P18507+P28472+P34903); assay: Binding affinity by displacement of [3H]Ro-151788 from recombinant human gamma-aminobutyric-acid A receptor alpha3,beta3,gamma2 stably expressed in L cells; type: cell-based; summary of the method: as §1
T4 sequence (P18507 whole entry): T1 sequence (P18507 whole entry)
T4 sequence (P28472 whole entry): T1 sequence (P28472 whole entry)
T4 sequence (P34903 whole entry): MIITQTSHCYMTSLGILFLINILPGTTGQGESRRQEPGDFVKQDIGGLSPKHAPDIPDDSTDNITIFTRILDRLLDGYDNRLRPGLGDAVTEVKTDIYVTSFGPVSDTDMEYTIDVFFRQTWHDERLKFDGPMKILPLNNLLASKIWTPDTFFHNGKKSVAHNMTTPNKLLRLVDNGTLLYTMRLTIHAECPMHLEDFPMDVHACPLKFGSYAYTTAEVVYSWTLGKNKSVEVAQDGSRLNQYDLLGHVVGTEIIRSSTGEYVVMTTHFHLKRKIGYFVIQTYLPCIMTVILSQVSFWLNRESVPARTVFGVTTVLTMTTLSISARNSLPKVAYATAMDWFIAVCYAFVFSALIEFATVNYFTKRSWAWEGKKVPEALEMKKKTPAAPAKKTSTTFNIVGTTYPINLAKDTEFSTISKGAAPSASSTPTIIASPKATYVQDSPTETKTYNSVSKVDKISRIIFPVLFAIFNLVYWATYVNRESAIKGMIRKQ

[5] = target: GABA-A receptor; alpha-3/beta-3/gamma-2 (Homo sapiens) (UniProt P18507+P28472+P34903); assay: Modulatory effect on coapplication with GABA at human Gamma-aminobutyric acid A receptor alpha-3-beta-3-gamma-2 in Xenopus oocytes.; type: cell-based; conditions: Oocyte
Summary of the method: (§2)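 Two-electrode voltage clamp of Xenopus oocytes transiently expressing human α1, α2 or α3 β3γ2S receptors. Test compound is co-applied with GABA at its EC20 (GABA range 4-30 µM). Result is the % change in GABA current, mean (SEM), n = 3-7, at the stated test compound concentration (µM).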

[6] = target: T2, GABA-A receptor; alpha-1/beta-3/gamma-2; assay: Displacement of [3H]Ro-151788 from human GABA-A receptor alpha-1-beta-3-gamma-2 subunits expressed in L(tk-) cells; type: cell-based; summary of the method: as §1
[7] = target: GABA-A receptor; alpha-1/beta-3/gamma-2 (Homo sapiens) (UniProt P14867+P18507+P28472); assay: Modulatory effect on coapplication with GABA at human Gamma-aminobutyric acid A receptor alpha-1-beta-3-gamma-2 in Xenopus oocyte.; summary of the method: as §2
[8] = target: T3, GABA-A receptor; alpha-2/beta-3/gamma-2; assay: Displacement of [3H]Ro-151788 from human GABA-A receptor alpha-2-beta-3-gamma-2 subunits expressed in L(tk-) cells; type: cell-based; summary of the method: as §1
[9] = target: T1, GABA-A receptor; alpha-5/beta-3/gamma-2; assay: Displacement of [3H]Ro-151788 from human GABA-A receptor alpha-5-beta-3-gamma-2 subunits expressed in L(tk-) cells; type: cell-based; summary of the method: as §1
[10] = target: GABA-A receptor; alpha-2/beta-3/gamma-2 (Homo sapiens) (UniProt P18507+P28472+P47869); assay: Modulatory effect on coapplication with GABA at human Gamma-aminobutyric acid A receptor alpha-2-beta-3-gamma-2 expressed inXenopus oocytes; type: cell-based; conditions: Oocyte; summary of the method: as §2

Structure (SMILES)	Ki [1]	Ki [2]	Ki [3]	Ki [4]	percent modulation of GABA EC20 response [5]	Ki [6]	percent modulation of GABA EC20 response [7]	Ki [8]	Ki [9]	percent modulation of GABA EC20 response [10]
COc1ccc(-c2cc(C#N)c(OC)nc2-c2ccc(N(C)C)cc2)cc1	> 667 nM	> 30000 nM	> 30000 nM	> 30000 nM	–	–	–	–	–	–
COC(=O)c1cc(-c2ccccc2)c(-c2ccc(N(C)C)cc2)n(C)c1=O	> 667 nM	630 nM	470 nM	270 nM	–	–	–	–	–	–
COC(=O)c1cc(-c2ccc(OC)cc2)c(-c2ccccc2)n(C)c1=O	393 nM	–	340 nM	210 nM	–	625 nM	–	–	–	–
Cc1csc(-c2cc(-c3ccncc3)c(-c3ccncc3)n(C)c2=O)n1	–	–	–	6.7 nM	-4%	24 nM	-23%	20 nM	270 nM	–
COc1ccc(-c2cc(-c3ccccc3)c(=O)n(C)c2-c2ccncc2)cc1	> 1000 nM	83 nM	130 nM	24 nM	63%	–	45%	–	–	–
COC(=O)c1cc(-c2ccc(OC)cc2)c(-c2ccccn2)n(C)c1=O	> 667 nM	> 3000 nM	> 667 nM	510 nM	–	–	–	–	–	–
COc1ccc(-c2cc(-c3noc(C4CC4)n3)c(=O)n(C)c2-c2ccncc2)cc1	–	310 nM	240 nM	60 nM	150%	–	120%	–	–	142%
COC(=O)c1cc(-c2ccc(OC)cc2)c(-c2ccncc2)n(C)c1=O	390 nM	1020 nM	320 nM	79 nM	-25%	–	3%	–	–	8%
COC(=O)c1cc(-c2ccc(OC)cc2)c(-c2cccnc2)n(C)c1=O	> 667 nM	–	76 nM	73 nM	–	680 nM	–	–	–	–
Cc1csc(-c2cc(-c3ccc(F)cc3)c(-c3ccncc3)n(C)c2=O)n1	380 nM	13 nM	8 nM	3.5 nM	41%	–	57%	–	–	–
COC(=O)c1cc(-c2ccccc2)c(-c2ccccc2)n(C)c1=O	–	520 nM	–	270 nM	–	–	–	–	–	–
COc1ccc(-c2cc(-c3nc(C4CC4)cs3)c(=O)n(C)c2-c2ccncc2)cc1	> 1000 nM	31 nM	24 nM	12 nM	35%	–	29%	–	–	–
COc1ccc(-c2cc(-c3nc(C)cs3)c(=O)n(C)c2-c2cccnc2)cc1	> 667 nM	12.8 nM	5 nM	3.8 nM	77%	–	78%	–	–	–

Second part, the molecule after the results:

Ki [1]	Ki [2]	Ki [3]	Ki [4]	percent modulation of GABA EC20 response [5]	Ki [6]	percent modulation of GABA EC20 response [7]	Ki [8]	Ki [9]	percent modulation of GABA EC20 response [10]	Structure (SMILES)
> 1000 nM	330 nM	380 nM	250 nM	–	–	–	–	–	–	COc1ccc(-c2cc(-c3ncc(C)s3)c(=O)n(C)c2-c2ccncc2)cc1
450 nM	39 nM	51 nM	12 nM	18%	–	–	–	–	–	COc1ccc(-c2cc(-c3ccsc3)c(=O)n(C)c2-c2ccncc2)cc1
> 667 nM	90 nM	42 nM	25 nM	138%	–	117%	–	–	97%	COc1ccc(-c2cc(-c3nc(C)ns3)c(=O)n(C)c2-c2ccncc2)cc1
–	260 nM	1100 nM	320 nM	81%	–	111%	–	1300 nM	–	COc1ccc(-c2cc(-c3noc(C)n3)c(=O)n(C)c2-c2ccncc2)cc1
–	45 nM	37 nM	6.2 nM	32%	–	56%	–	> 1000 nM	67%	COc1ccc(-c2cc(-c3nccs3)c(=O)n(C)c2-c2ccncc2)cc1
–	41 nM	–	23 nM	–	–	–	38 nM	340 nM	–	COc1ccc(-c2cc(-c3cc(C)cs3)c(=O)n(C)c2-c2ccncc2)cc1

From ChEMBL document CHEMBL1136055, “3-Heteroaryl-2-pyridones: benzodiazepine site ligands with functional delectivity for alpha 2/alpha 3-subtypes of human GABA(A) receptor-ion channels” (J Med Chem, 2002)
